Like-named read-outs stand apart in the source and are kept apart here. Each block holds one compound with its values, some of them ahead of it.
Experiments:
[1] = rats, same dose level; cited from earlier work
nitric oxide (NO) = conditions: read-out: IC50 for NO; in vitro; ref Park et al.[47]; cited from earlier work
PC-9 cells = conditions: PC-9 lung cancer cell line; cited from earlier work
prostaglandin E2 (PGE2) = conditions: read-out: IC50 for PGE2; in vitro; ref Park et al.[47]; cited from earlier work
[2] = Pharmacokinetic study 2: oral compound K, single or 4 wks, in rats; assay type: in vivo, Sprague Dawley rats; conditions: AUC 4 wks / AUC single
Procedure, shortened: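 Male SD rats (n = 5/group; 7 wk old for single dosing, 4 wk for 4 wks) got test compound in PBS by oral gavage at 5 or 10 mg/kg/day, single dose or 4 wks. Tail-vein plasma was sampled 0–24 h and assayed by LC-MS/MS. One-compartment model; AUC by trapezoids; Tmax as median (range). Accumulation factor = AUC(0−t) repeated / AUC(0−t) single at the same dose.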

[3] = 80% T>IC50, 5 mg/kg, single oral, rats
[4] = humans; cited from earlier work
A549 = A549 lung cancer cell line; cited from earlier work
[5] = assay type: in vivo, Sprague Dawley rats; conditions: for accumulation factor: rats
Procedure, shortened: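 Male SD rats (n = 5/group) were 7 wk old for the single dose, 6 wk for 2 wks, and 4 wk for 4 or 8 wks. They received KRG in PBS, 2 g/kg/day PO. Tail-vein blood was drawn 0–96 h after the last dose and spun 13,700 x g for 15 min; plasma was stored at −80 °C. Rb1, Rd and compound K were measured by LC-MS/MS with berberine as internal standard. Non-compartmental analysis was used; Tmax is reported as median (range).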

[6] = male, Sprague-Dawley, rat, plasma, po, 2 g/kg
[7] = KRG 2 g/kg oral, 2 wks vs single (AUC ratio)

SMILES: CC(C)=CCC[C@](C)(O[C@@H]1O[C@H](CO)[C@@H](O)[C@H](O)[C@H]1O)[C@H]1CC[C@]2(C)[C@@H]1[C@H](O)C[C@@H]1[C@@]3(C)CC[C@H](O)C(C)(C)[C@@H]3CC[C@]12C [Compound K, compound K]
- oral bioavailability [1]: 4%
- IC50 (nitric oxide (NO)): 12 µM
- in vitro IC50, antitumor activity (PC-9 cells): 14.46 µg/mL
- IC50 (prostaglandin E2 (PGE2)): 4 µM
- accumulation factor ([2]; compound K oral 5 mg/kg): 4
- accumulation factor ([2]; compound K oral 10 mg/kg): 7
- Calculated dosing interval ([3]; NO (IC50 12 µM)): ~7 h
- Calculated dosing interval ([3]; PGE2 (IC50 4 µM)): ~18 h
- time of appearance in plasma after consuming ginseng lacking compound K [4]: 8 h
- in vitro IC50, antitumor activity (A549): 16.11 µg/mL
- Cmax ([5]; rat plasma, KRG 2 g/kg oral, 4 wks): 2.9 ng/mL
- Cmax ([5]; rat plasma, KRG 2 g/kg oral, 8 wks): 2.3 ng/mL

- Cmax [5, 6]: 8.5 ng/mL
- accumulation factor [5, 7]: 2.2
- accumulation factor ([5]; KRG 2 g/kg oral, 8 wks vs single (AUC ratio)): 5
SMILES: CC(C)=CCC[C@](C)(O[C@@H]1O[C@H](CO)[C@@H](O)[C@H](O)[C@H]1O)[C@H]1CC[C@]2(C)[C@@H]1[C@H](O)C[C@@H]1[C@@]3(C)CC[C@H](O[C@@H]4O[C@H](CO)[C@@H](O)[C@H](O)[C@H]4O[C@@H]4O[C@H](CO)[C@@H](O)[C@H](O)[C@H]4O)C(C)(C)[C@@H]3CC[C@]12C [Rd, ginsenoside Rd]
- time within which excreted in the urine [4]: ≤ 3 h

SMILES: CC(C)=CCC[C@](C)(O[C@@H]1O[C@H](CO)[C@@H](O)[C@H](O)[C@H]1O)[C@H]1CC[C@]2(C)[C@@H]1[C@H](O)C[C@@H]1[C@@]3(C)CC[C@H](O)C(C)(C)[C@@H]3[C@@H](O[C@@H]3O[C@H](CO)[C@@H](O)[C@H](O)[C@H]3O)C[C@]12C [Rg1, ginsenoside Rg1]
- time within which excreted in the urine [4]: ≤ 3 h

- Cmax [5, 6]: 23.9 ng/mL
- Cmax at 8 wks [5, 6]: 68.3 ng/mL
- accumulation factor [5, 7]: approximately 3
SMILES: CC(C)=CCC[C@](C)(O[C@@H]1O[C@H](CO[C@@H]2O[C@H](CO)[C@@H](O)[C@H](O)[C@H]2O)[C@@H](O)[C@H](O)[C@H]1O)[C@H]1CC[C@]2(C)[C@@H]1[C@H](O)C[C@@H]1[C@@]3(C)CC[C@H](O[C@@H]4O[C@H](CO)[C@@H](O)[C@H](O)[C@H]4O[C@@H]4O[C@H](CO)[C@@H](O)[C@H](O)[C@H]4O)C(C)(C)[C@@H]3CC[C@]12C [Rb1, ginsenoside Rb1]
- time within which excreted in the urine [4]: ≤ 3 h

SMILES: CC(C)=CCC[C@](C)(O[C@@H]1O[C@H](CO[C@@H]2O[C@@H](CO)[C@H](O)[C@H]2O)[C@@H](O)[C@H](O)[C@H]1O)[C@H]1CC[C@]2(C)[C@@H]1[C@H](O)C[C@@H]1[C@@]3(C)CC[C@H](O[C@@H]4O[C@H](CO)[C@@H](O)[C@H](O)[C@H]4O[C@@H]4O[C@H](CO)[C@@H](O)[C@H](O)[C@H]4O)C(C)(C)[C@@H]3CC[C@]12C [Rc, ginsenoside Rc]
- time within which excreted in the urine [4]: ≤ 3 h

— PMC12316956 (Scientific Reports, 2025)
